Most compounds without a hit are left out; they make up all but 1.8% or so of the library.
FLuc stim CS: FLuc activators, initial screening, artefact control for FLuc-dependent activation tests, biochemical, ATPlite luminescence | Luciferin 4-monooxygenase (Photinus pyralis), P08659 | ATPlite luciferase biochemical, 10 min; 0 = ATP-free wells, 1 = DMSO control | activation factor at 10 µM | 200,000 tested, under 10 active;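 active = luciferase activation factor, scaled between plate controls, of at least 2 with compound at 10 µM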
Target sequence (P08659 whole entry, looked up): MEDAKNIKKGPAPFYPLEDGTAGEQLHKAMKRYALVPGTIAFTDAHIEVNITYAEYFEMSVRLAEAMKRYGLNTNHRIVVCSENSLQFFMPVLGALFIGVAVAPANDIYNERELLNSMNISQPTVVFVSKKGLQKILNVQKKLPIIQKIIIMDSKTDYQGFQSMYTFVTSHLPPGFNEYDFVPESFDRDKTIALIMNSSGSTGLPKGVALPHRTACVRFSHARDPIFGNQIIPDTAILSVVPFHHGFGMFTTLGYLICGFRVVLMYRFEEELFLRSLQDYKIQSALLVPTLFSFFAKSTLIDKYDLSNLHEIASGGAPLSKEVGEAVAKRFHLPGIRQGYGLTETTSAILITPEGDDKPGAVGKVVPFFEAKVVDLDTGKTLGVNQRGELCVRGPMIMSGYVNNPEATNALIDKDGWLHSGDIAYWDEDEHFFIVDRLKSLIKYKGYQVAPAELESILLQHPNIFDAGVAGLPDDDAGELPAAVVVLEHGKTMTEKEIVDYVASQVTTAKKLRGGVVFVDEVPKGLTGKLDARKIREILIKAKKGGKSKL
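Material: luciferase plus luciferin reagent, cell-free. Medium: PBS buffer for ATP. Also added: ATP substrate, dispensed from a 10.24 µM working solution in PBS. Doses: test compounds dosed from 2 mM stocks in 100% DMSO. Incubation: 10 min post-reagent at room temperature. Technique: light output (luminescence). Read-out basis: luminescence gain marking luciferase activators.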
FLuc inhib CS: firefly luciferase enzyme inhibitors, primary screen, artefact control for luciferase-based inhibitor screens, biochemical, luminescence, ATPLite; 10 min; inhibition, % at 10 µM; hit rate 1.5% among 200,000; AID 1006, 2008;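 active = inhibition above about 50% when tested at 10 µM, limit read from the data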
TRAIL sens C8: viability loss with TRAIL in NB7+C8 cells, primary screen, TRAIL sensitizer project, cell-based, ATPlite luminescence | hit rate 1% among 360,000 | inhibition (viability loss, TRAIL sensitization), % at 10 µM | AID 624354, 2012;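 active = compounds causing at least 50% loss of cell viability in the single-dose screen, relative to plate controls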
beta cell repl: inducers of MIN6 beta-cell proliferation, primary screen, ATP luminescence, uHTS; MIN6 cells proliferation, ATPlite luminescence, 48 h; cells starved in 0.2% serum; 100% = growth in 10% serum; proliferation, % at 10 µM; hit rate 0.29% among 330,000;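 active = compounds whose signal lies at least 3.5 SD above the mean of all wells on their plate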;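 also: 0% = DMSO-treated cells in low-serum medium and 100% = 10% serum control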
hiPSC survival: enhancers of single-cell hiPSC survival, primary screen, ATPlite luminescence; 100% = ROCK inhibitor wells, 0% = DMSO; survival enhancement, % at 20 µM; hit rate 0.044% among 360,000; in the data active = survival enhancement above about 18%;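 also: cells exposed to compounds for 16 hours before the ATP read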
PPC-1+TRAIL kill: compounds killing PPC-1 cancer cells with TRAIL present, primary screen, TRAIL potentiator project, ATPLite luminescence, uHTS. hit rate 0.41% among 220,000. PPC-1 cells + TRAIL, ATPLite viability luminescence. cell killing (% activity), % at 4 µM or 5 µM. AID 1443, 2008;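 active = cell killing above 50% in the first pass at 4 µM, then a duplicate retest at 5 µM averaging 50% or more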;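 also: plate controls were cells with TRAIL plus DMSO for no effect and medium-only wells lacking cells for full effect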
Numbers without * were called inactive; . = not tested or not shown.

SMILES | FLuc stim CS | FLuc inhib CS | TRAIL sens C8 | beta cell repl | hiPSC survival | PPC-1+TRAIL kill
CC1CCN(c2ccc(-c3ccc(NC(=O)C(F)(F)F)cc3)nn2)CC1 | . | . | 89* | -4 | -1 | .
CCOc1cccc(N2CCN(CCNC(=O)Nc3ccc(C)cc3)CC2)c1C | . | . | 5 | -4 | -1 | .
COc1ccc2nc(-c3ccccc3)[nH]c2c1 | 0.3 | 74* | 51* | -4 | -3 | 44
COC(=O)[C@]12CCCCC=C1N(Cc1ccccc1)C(=O)[C@H](CC(=O)NCc1cccc(C(F)(F)F)c1)C2 | . | . | -19 | . | 0 | .
O=[N+]([O-])c1ccc(O)c(C=Nc2ccc3nc(-c4ccccc4)[nH]c3c2)c1 | 0.6 | 41 | 18 | 0 | -3 | 17
CCN1CCN(C(=O)C2CCN(S(=O)(=O)c3ccc(Br)cc3)CC2)CC1 | . | . | -5 | -5 | 0 | .
Cc1ccc([C@H]2N[C@]3(CCCN(Cc4ccc(F)cc4)C3=O)[C@H]3C(=O)N(Cc4ccccc4)C(=O)[C@@H]23)cc1 | . | . | 5 | . | -2 | .
Nc1nc2ccc(-c3nc4ccccc4o3)cc2s1 | 0.4 | 58* | 28 | 0 | -6 | 42
CC1(C)Cc2c(cnn2-c2cccc(F)c2)C(NC(=O)c2ccc[n+]([O-])c2)C1 (centres undefined) | . | . | -19 | -2 | -1 | .
CC(C)c1ccc(NC(=O)COC(=O)Cn2cnc3c2c(=O)n(C)c(=O)n3C)cc1 | . | . | 3 | . | -2 | .
O=C(O)c1cnn(-c2nc(-c3cccc([N+](=O)[O-])c3)cs2)c1C(F)(F)F | . | . | -2 | -2 | 0 | .
CC1CCCN(c2ccc([N+](=O)[O-])cc2C(=O)c2ccccc2)C1 (centres undefined) | 1.1 | -6 | 15 | -3 | -4 | 4
Cn1c(=O)c([N+](=O)[O-])c(N2CCN(Cc3ccc4c(c3)OCO4)CC2)c2ccccc21 | . | . | 1 | 4 | 1 | 32
CC(C)Oc1ccc(C(=O)NC2=NCCS2)cc1 | 0.3 | 75* | 59* | -3 | -1 | 34
Cc1cc(C(=O)COC(=O)c2n[nH]c3ccccc23)c(C)n1CC1CCCO1 (centres undefined) | 0.1 | 92* | 72* | -6 | -6 | 4
C/C(=C\C(=O)c1ccc(C)cc1)Nc1cccc(O)c1 | 0.3 | 65* | 24 | -2 | 0 | 27
Clc1nnc(N/N=C/c2ccccc2)c2ccccc12 | 0.3 | 69* | 43 | -4 | -2 | 41
O=C1/C(=C\c2ccc([N+](=O)[O-])cc2)CCc2ccccc21 | 0.2 | 81* | 78* | -5 | -4 | 41
CSc1n[nH]c(NCc2ccc(C)cc2)n1 | 0.4 | 60* | 31 | -1 | -2 | 25
CCN(CC)c1ccc2c(c1)oc(=O)c1c(Cl)cc(=O)oc12 | 1 | -3 | 70* | -7 | -4 | 9
CCOc1cc(/C=C2\SC(=O)N=C2N)ccc1O | 1 | 0 | 14 | 0.0* | -2 | 31
Cc1ccc(NCC(=O)Nc2ccc(Br)cc2)cc1F | 1 | -5 | -1 | 0 | -1 | 2
COc1cccc2sc(Nc3nnc(-c4cccs4)o3)nc12 | 0.4 | 56* | 32 | -6 | 0 | 26
COc1ccc(S(=O)(=O)N2CCC(C(=O)NCCC3=CCCCC3)CC2)cc1C | 1 | -2 | 54* | -2 | 1 | 27
O=C(/C=C/c1ccc([N+](=O)[O-])cc1)Nc1cccnc1 | 0.3 | 65* | 32 | -4 | -2 | 29
SMILES | FLuc stim CS | FLuc inhib CS | TRAIL sens C8 | beta cell repl | hiPSC survival | PPC-1+TRAIL kill
O=S(=O)(Nc1cc(Sc2cccc3cccnc23)c(O)c2ccccc12)c1ccccc1 | 1.1 | -6 | . | . | . | 70*
O=C(c1ccc2c3c(cccc13)CC2)C1CCCN(Cc2ccncc2)C1 (centres undefined) | 1 | -5 | 8 | -4 | 1 | 16
CN(Cc1cccc(C(F)(F)F)c1)C(=O)C1CCC(=O)N(CC2CCCCC2)C1 (centres undefined) | . | . | 9 | -1 | 0 | .
Cc1cccc(S(=O)(=O)NC(=O)C2(C)CCN2C(=O)Cc2ccc(Cl)cc2Cl)c1 (centres undefined) | . | . | -2 | . | 4 | .
CCOC(=O)c1c(C)[nH]c(C)c1S(=O)(=O)NCc1ccccc1OCC | . | . | 3 | -2 | 0 | .
CN(c1ccc(C(=O)N2CCN(Cc3ccccc3)CC2)cc1)S(=O)(=O)c1ccc(Cl)cc1 | . | . | -1 | -2 | 1 | .
CCC[C@@H](CN[C@@H](CNC)[C@H](C)CC)NCC1CCC(C(C)(C)C)CC1 (some centres undefined) | . | . | 35 | -9 | -5 | .
Cc1cccc(S(=O)(=O)NC(=O)C2(C)CCN2C(=O)Cc2cc(F)ccc2F)c1 (centres undefined) | . | . | -3 | . | 0 | .
CCCCCC(=O)N1C[C@@H](n2cc(-c3ccc(F)cc3)nn2)[C@H](O)C[C@@H]1c1ccc(Cl)cc1 | . | . | 25 | . | -1 | .
CCOC(=O)c1cnc2c(-c3ccccc3)cnn2c1C | 0.2 | 75* | 58* | -4 | -2 | 23
O=C(Nc1ccc(SC(F)(F)F)cc1)c1ccccn1 | 0.3 | 71* | 49 | -1 | -2 | 26
CN=c1sc2c(n1C)C(=O)c1ccccc1C2=O | . | . | 76* | . | -2 | .
N/C(=N\OC(=O)c1ccccc1)c1ccn[nH]1 | . | . | 56* | -6 | 0 | .
CCOC(=O)CSc1ccc(-c2nc3cc(C)c(C)cc3[nH]2)cn1 | 0.4 | 64* | 47 | -6 | -3 | 37
Cc1cc(C)n(-c2ccc(C(=O)Nc3cccnc3Cl)cc2)n1 | 1 | 3 | 2 | -1 | 2 | 1
N/C(=N\OC(=O)c1ccccc1Cl)c1ccncc1 | 0.5 | 54* | 21 | -2 | -1 | 19
C(C#CCCCCCCCCC[n+]1ccccc1)#CCCCCCCCCC[n+]1ccccc1 | . | . | 91* | . | -4 | .
COc1ccc(NC(=O)C2CCCN(S(=O)(=O)c3cccc4nonc34)C2)cc1OC (centres undefined) | 1 | -4 | -3 | 0 | -2 | 21
COc1cccc2c1C(=O)c1c(O)c3c(c(O)c1C2=O)C[C@@](O)(C(=O)CO)C[C@@H]3OC1CC(N)C(O)C(C)O1 (some centres undefined) | . | . | 45 | . | -4 | .
Cc1nc2c(-c3ccccc3)cnn2c(N)c1-c1ccccc1 | . | . | 84* | -7 | -1 | .
Cc1ccc(SCCN2CCN(CC(C)C)CCC2=O)cc1 | . | . | -7 | -3 | -1 | 22
O=[N+]([O-])c1ccc(N/N=C/c2cn(-c3ccccc3)nc2-c2ccccc2)cc1 | 0.8 | 18 | 19 | -6 | 1 | 14
COc1ccc(S(=O)(=O)Nc2cc3c4c(c2)CC(=O)N4CCC3)cc1OC | . | . | 0 | . | -1 | .

From PubChem BioAssay
